Active and inactive are the calls of the source. The rule behind the calls is not given here. Where only a bound is given, the exact number is not on record here.

Consider six compounds from ChEMBL document CHEMBL1138606, “The discovery of tropane derivatives as nociceptin receptor ligands for the management of cough and anxiety” (Bioorg Med Chem Lett, 2009).

Data set [1] concerns the target T1, Mu-type opioid receptor (Homo sapiens, UniProt P35372). In words: Displacement of [3H]diprenorphine from human mu opioid receptor expressed in CHO cells. The data set is classed as cell-based.
In data set [2] the test system is Cavia porcellus. Put plainly: Antitussive activity against capsaicin-induced cough in po dosed Hartley guinea pig model after 2 hrs. The data set is classed as functional.
Data set [3] has as its target T2, Nociceptin receptor (Homo sapiens, UniProt P41146). Put plainly: Displacement of [125I][Tyr14]nociceptin from human cloned NOP receptor expressed in CHO cells. The format is cell-based.
The target of data set [4] is T1, Mu-type opioid receptor. In words: Agonist activity at human mu opioid assessed as stimulation of GDP-induced [35S]GTPgammaS binding. The data set is classed as functional. The procedure, abridged: (§1)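 Functional agonism measured as enhancement of [35S]GTPγS binding in the presence of GDP, using membranes from cells transfected with the receptor. Values are means of 2–3 experiments.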

The target of data set [5] is Kappa-type opioid receptor (Homo sapiens, UniProt P41145). Put plainly: Displacement of [3H]diprenorphine from human kappa opioid receptor expressed in CHO cells. The data set is classed as cell-based.
Sequence of Kappa-type opioid receptor (P41145 whole entry): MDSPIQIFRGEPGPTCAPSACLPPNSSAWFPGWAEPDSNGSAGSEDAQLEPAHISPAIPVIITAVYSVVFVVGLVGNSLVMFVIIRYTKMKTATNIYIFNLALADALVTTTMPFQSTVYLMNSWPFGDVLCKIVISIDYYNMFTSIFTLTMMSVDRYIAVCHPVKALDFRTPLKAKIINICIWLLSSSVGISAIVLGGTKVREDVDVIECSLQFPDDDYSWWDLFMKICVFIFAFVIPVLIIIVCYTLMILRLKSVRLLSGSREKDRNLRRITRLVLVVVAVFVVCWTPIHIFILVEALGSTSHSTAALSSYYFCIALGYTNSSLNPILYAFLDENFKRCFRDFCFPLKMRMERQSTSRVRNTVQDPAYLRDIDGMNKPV
For data set [6], the target named is Delta-type opioid receptor (Homo sapiens, UniProt P41143). Put plainly: Displacement of [3H]diprenorphine from human delta opioid receptor expressed in CHO cells. The format is cell-based.
Sequence of Delta-type opioid receptor (P41143 whole entry): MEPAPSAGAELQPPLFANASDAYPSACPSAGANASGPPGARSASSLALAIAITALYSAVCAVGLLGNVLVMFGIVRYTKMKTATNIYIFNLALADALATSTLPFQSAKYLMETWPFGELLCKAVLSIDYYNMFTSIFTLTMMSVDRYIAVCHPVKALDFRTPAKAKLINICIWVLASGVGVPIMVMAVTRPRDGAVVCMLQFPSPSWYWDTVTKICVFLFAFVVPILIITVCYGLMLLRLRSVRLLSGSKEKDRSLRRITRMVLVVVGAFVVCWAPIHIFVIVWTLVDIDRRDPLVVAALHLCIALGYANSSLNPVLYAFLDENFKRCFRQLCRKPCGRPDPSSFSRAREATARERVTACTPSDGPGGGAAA
Data set [7] has as its system Rattus norvegicus. Put plainly: Anxiolytic activity in po dosed CD rats assessed as suppression of conditioned paw licking administered twice per day for 14 days measured after 2 hrs of last dose. The format is functional.
The species named for data set [8] is Cavia porcellus. In words: Anxiolytic activity in Dunkin-Hartley guinea pig pup assessed as reduction in number of vocalization produced due to separation measured after 2 hrs. The data set is classed as functional.
Data set [9] deals with Cavia porcellus. Put plainly: Antitussive activity against capsaicin-induced cough in po dosed Hartley guinea pig model after 2 hrs in presence J113397. The data set is classed as functional, organism-based.
Data set [10] relates to Cavia porcellus. In words: Antitussive activity against capsaicin-induced cough in po dosed Hartley guinea pig model after 2 hrs in presence naltrexone. The format is functional, organism-based.
The test system of data set [11] is Cavia porcellus. Put plainly: Antitussive activity against capsaicin-induced cough in po dosed Hartley guinea pig model after 2 hrs in presence naloxone. The data set is classed as functional, organism-based.
Data set [12] has as its target T3, Cytochrome P450 2C9 (Homo sapiens, UniProt P11712). In words: Inhibition of CYP2C9 co-incubated with substrate. The format is ADME.
Data set [13] in a line: AUC (0 to 24 hrs) in rat at 3 mg/kg, po. The format is ADME, organism-based. Further details: time < 24 hr, dose 3 mg/kg, route oral. As to conditions: plasma.
Data set [14] in a line: Cmax in rat at 3 mg/kg, po. The data set is classed as ADME, organism-based. Further details: dose 3 mg/kg, route oral. As to conditions: in vivo.
Data set [15] is described as follows: Half life in rat at 3 mg/kg, po. The data set is classed as ADME, organism-based. To be noted: in vivo. Further details: dose 3 mg/kg, route oral.
Data set [16] is described as follows: Oral bioavailability in rat at 3 mg/kg. The format is ADME, organism-based. To be noted: in vivo.
Data set [17] can be described thus: Clearance in rat at 3 mg/kg, po. The data set is classed as ADME, organism-based. Further details: dose 3 mg/kg, route oral. As to conditions: in vivo.
Data set [18] deals with Rattus norvegicus. Put plainly: Volume of distribution at steady state in rat at 3 mg/kg, po. To be noted: in vivo. The format is ADME, organism-based. Further details: dose 3 mg/kg, route oral.
In the next data set the target is Cytochrome P450 2D6 (Homo sapiens, UniProt P10635). Put plainly: Inhibition of CYP2D6. The format is ADME.
Sequence of Cytochrome P450 2D6 (P10635 whole entry): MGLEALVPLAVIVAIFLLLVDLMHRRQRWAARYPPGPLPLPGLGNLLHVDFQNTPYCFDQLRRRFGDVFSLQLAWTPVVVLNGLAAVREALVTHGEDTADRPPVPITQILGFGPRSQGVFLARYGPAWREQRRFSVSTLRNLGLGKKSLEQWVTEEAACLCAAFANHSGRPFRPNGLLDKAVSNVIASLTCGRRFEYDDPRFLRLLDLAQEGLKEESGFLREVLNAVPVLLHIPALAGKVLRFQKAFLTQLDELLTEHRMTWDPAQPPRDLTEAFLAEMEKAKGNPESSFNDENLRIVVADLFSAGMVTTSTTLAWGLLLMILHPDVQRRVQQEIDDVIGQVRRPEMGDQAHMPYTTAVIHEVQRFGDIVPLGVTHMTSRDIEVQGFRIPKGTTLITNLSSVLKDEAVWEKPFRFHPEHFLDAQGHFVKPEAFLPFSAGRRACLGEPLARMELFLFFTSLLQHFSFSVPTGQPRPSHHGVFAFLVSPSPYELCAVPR
The next data set concerns the target Cytochrome P450 3A4 (Homo sapiens, UniProt P08684). In words: Inhibition of CYP3A4. The format is ADME.
Data set [19] addresses T3, Cytochrome P450 2C9. In words: Inhibition of CYP2C9 pre-incubated before addition of substrate. The data set is classed as ADME.
Data set [20] can be described thus: Clearance in human hepatocytes measured per 10^6 cells. The data set is classed as ADME, cell-based, Liver, Hepatocyte.
Data set [21] relates to Rattus norvegicus. In words: Anxiolytic activity in po dosed CD rats assessed as suppression of conditioned paw licking administered twice per day for 14 days measured after 2 hrs of last dose in presence of […]. The data set is classed as functional, organism-based.
Data set [22] addresses T2, Nociceptin receptor. Put plainly: Agonist activity at human NOP assessed as stimulation of GDP-induced [35S]GTPgammaS binding. The format is functional. The method, boiled down:
as §1

Data set [23] addresses T4, Nuclear receptor subfamily 1 group I member 2 (Homo sapiens, UniProt O75469).
T4 sequence (O75469 whole entry): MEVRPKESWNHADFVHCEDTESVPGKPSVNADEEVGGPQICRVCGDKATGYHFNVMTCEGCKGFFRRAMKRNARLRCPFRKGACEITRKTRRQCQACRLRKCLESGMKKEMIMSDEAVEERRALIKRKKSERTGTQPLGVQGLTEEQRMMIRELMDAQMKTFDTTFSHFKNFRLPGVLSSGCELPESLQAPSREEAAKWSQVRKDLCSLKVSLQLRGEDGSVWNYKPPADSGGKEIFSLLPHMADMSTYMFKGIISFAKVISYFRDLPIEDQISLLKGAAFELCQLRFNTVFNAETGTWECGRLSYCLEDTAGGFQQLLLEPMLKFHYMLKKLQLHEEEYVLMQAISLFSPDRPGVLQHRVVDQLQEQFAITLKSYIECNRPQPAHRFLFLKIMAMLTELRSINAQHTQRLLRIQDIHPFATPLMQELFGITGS
Put plainly: Activity at human PXR assessed as induction of CYP3A4 activity in human hepatocytes at 1 uM relative to rifampicin. The format is cell-based, Hepatocyte.

In data set [24] the target is T2, Nociceptin receptor. Put plainly: Agonist activity at human NOP assessed as stimulation of GDP-induced [35S]GTPgammaS binding at 10 uM. The format is functional. The procedure, abridged:
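Functional agonism measured as enhancement of [35S]GTPγS binding in the presence of GDP, using membranes from cells transfected with the receptor. […] Values are means of 2–3 experiments.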

T1 sequence (P35372 whole entry): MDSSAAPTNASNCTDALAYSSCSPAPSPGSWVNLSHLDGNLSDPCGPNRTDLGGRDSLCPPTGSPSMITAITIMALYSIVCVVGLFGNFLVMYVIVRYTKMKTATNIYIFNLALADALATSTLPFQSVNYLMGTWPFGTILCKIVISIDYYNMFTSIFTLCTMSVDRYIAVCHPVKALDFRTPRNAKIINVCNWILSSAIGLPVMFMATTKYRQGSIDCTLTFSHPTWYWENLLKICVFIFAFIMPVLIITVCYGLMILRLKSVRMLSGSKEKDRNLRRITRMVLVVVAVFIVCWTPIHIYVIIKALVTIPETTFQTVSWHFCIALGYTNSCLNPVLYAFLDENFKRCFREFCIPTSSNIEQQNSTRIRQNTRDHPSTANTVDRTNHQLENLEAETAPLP
T2 sequence (P41146 whole entry): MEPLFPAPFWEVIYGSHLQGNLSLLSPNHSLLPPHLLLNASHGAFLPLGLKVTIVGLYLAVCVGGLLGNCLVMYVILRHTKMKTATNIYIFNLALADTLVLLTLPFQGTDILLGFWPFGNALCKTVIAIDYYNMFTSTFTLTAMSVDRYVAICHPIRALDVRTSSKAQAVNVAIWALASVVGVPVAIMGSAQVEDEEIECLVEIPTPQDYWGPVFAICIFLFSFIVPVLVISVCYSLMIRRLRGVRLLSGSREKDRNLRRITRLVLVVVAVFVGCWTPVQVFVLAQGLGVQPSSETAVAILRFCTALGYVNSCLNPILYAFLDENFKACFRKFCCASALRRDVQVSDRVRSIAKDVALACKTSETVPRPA
T3 sequence (P11712 whole entry): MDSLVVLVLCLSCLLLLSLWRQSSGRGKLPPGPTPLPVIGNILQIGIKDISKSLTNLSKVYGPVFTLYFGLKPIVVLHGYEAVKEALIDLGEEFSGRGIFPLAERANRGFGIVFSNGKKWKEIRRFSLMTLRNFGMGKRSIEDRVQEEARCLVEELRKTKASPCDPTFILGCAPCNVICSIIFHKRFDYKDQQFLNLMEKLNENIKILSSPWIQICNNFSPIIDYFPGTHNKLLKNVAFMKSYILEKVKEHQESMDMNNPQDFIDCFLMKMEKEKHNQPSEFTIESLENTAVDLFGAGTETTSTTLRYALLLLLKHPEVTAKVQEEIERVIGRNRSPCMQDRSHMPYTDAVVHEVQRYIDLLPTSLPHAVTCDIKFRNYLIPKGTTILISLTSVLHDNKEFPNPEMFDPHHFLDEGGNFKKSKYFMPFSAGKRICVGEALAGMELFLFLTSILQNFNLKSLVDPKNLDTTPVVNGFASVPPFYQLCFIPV
Sequence of Cytochrome P450 3A4 (P08684 whole entry): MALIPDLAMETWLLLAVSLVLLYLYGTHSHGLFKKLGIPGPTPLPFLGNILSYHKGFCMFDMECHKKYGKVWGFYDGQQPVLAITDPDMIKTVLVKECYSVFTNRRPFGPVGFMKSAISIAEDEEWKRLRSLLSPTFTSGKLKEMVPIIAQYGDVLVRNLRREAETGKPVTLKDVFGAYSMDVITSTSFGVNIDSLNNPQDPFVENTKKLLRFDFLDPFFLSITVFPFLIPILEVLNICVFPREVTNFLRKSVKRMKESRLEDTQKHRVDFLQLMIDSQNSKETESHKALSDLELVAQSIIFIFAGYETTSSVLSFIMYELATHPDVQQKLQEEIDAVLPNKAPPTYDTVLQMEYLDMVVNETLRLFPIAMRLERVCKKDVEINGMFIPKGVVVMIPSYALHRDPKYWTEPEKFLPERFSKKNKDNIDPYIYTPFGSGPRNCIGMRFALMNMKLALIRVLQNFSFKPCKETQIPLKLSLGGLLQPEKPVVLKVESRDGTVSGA

For `OC1(c2ccccc2)CC2CCC(C1)N2C(c1ccccc1)c1ccccc1` (stereo not given), the affinity at Mu-type opioid receptor [1] corresponds to a Ki of 94 nM. Also, the result with Cavia porcellus [2] was inactive.
For the compound `OC1(c2ccccc2)CC2CCC(C1)N2C(c1ccccc1Cl)c1ccccc1Cl` (stereo not given), the inhibition constant (Ki) amounted to 3.4 nM at Nociceptin receptor [3], 22 nM on Mu-type opioid receptor [1], 109 nM in data set [5] and 3140 nM in [6]. Further, the 50% effective concentration (EC50) at Mu-type opioid receptor [4] stood at 337 nM. Also, the ED50 is 0.4 mg/kg in the data set with Cavia porcellus [2], 1.4 mg/kg with Rattus norvegicus [7] and 0.4 mg/kg in the data set filed under Cavia porcellus [8]. Besides, the result in the data set with Cavia porcellus [9] was inactive. For the same compound, the result in the data set with Cavia porcellus [10] and in the data set with Cavia porcellus [11] was Active.
Take `NC(=O)C1(c2ccccc2)CC2CCC(C1)N2C(c1ccccc1Cl)c1ccccc1Cl` (stereo not given): the IC50 is 8000 nM at Cytochrome P450 2C9 [12], more than 30000 nM on Cytochrome P450 2D6, more than 30000 nM on Cytochrome P450 3A4 and 19000 nM against Cytochrome P450 2C9 [19]. Further, the ED50 was 0.3 mg/kg in the data set on Cavia porcellus [2], 1.4 mg/kg in the data set on Rattus norvegicus [7] and 0.4 mg/kg in the data set listed under Cavia porcellus [8]. The AUC(0-t) at 24 h in [13] is 0.54 µM·h. This compound also had a Cmax in data set [14] of 80 nM. This compound gave a half-life in [15] of 1.8 h. In [16], this compound gave a bioavailability of 37%. In data set [17], the CL/F came out at 73 mL/min/kg. In the data set on Rattus norvegicus [18], this compound yielded a Vdss of 9.1 L/kg. Moreover, the intrinsic clearance (hepatocyte CLint) in [20] stood at 3 µL/min/1e6 cells. For the same compound, in the data set with Rattus norvegicus [21], the outcome was inactive.
With `NC(=O)C1(c2ccc(F)cc2)CC2CCC(C1)N2C(c1ccccc1Cl)c1ccccc1Cl` (stereo not given), the Ki on Nociceptin receptor [3] was 16 nM; on Mu-type opioid receptor [1], 126 nM; in data set [5], 752 nM; in data set [6], 1040 nM. Besides, the EC50 amounted to 14 nM on Nociceptin receptor [22] and 947 nM at Mu-type opioid receptor [4]. Further, the values for the ED50 in the data set with Cavia porcellus [2], in the data set on Rattus norvegicus [7] and in the data set listed under Cavia porcellus [8] were 0.03 mg/kg, 2.7 mg/kg and 0.2 mg/kg, respectively. In addition, in data set [23], the Ratio came to 0.27. In addition, in data set [13], the AUC(0-t) at 24 h came out at 1.27 µM·h. In data set [14], this compound came in with a Cmax of 250 nM. This compound also had a half-life in [15] of 1.8 h. The bioavailability in data set [16] came out at 45%. Moreover, in data set [17], the CL/F stood at 33 mL/min/kg. The Vdss in the data set with Rattus norvegicus [18] was 1.8 L/kg.
For the compound `OC1(c2ccccc2)CC2CCCC(C1)N2C(c1ccccc1)c1ccccc1` (stereo not given), the Ki at Nociceptin receptor [3] stood at 7.5 nM; at Mu-type opioid receptor [1], 514 nM. On Nociceptin receptor [24], the Activity was 101%.
In the same order, the values of `C[C@@H]1CN(C(c2ccccc2)c2ccccc2)CC[C@@]1(O)c1ccccc1` are 142 nM, 738 nM and 70%.
